According to ChEMBL document CHEMBL1926597, “Isoflavonoids and coumarins from Glycyrrhiza uralensis: antibacterial activity against oral pathogens and conversion of isoflavans into isoflavan-quinones during purification” (J Nat Prod, 2011):
Activity calls are given as the source filed them. The rule behind the calls is not given here.

Columns and labels:
Streptococcus mutans [1] = test: Antibacterial activity against Streptococcus mutans ATCC 25175 assessed as growth inhibition at 1.25 to 10 ug/ml after 24 hrs by microplate dilution assay; format: functional, organism-based
Streptococcus sobrinus [2] = test: Antibacterial activity against Streptococcus sobrinus ATCC 33478 assessed as growth inhibition at 1.25 to 10 ug/ml after 24 hrs by microplate dilution assay; format: functional, organism-based
Prevotella intermedia [3] = test: Antibacterial activity against Prevotella intermedia ATCC 25611 assessed as growth inhibition at 1.25 to 10 ug/ml after 24 hrs by microplate dilution assay; format: functional, organism-based
In short: (§1)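 Todd Hewitt broth with hemin (10 μg/mL) and vitamin K (1 μg/mL). 24-h cultures were diluted to OD660 0.2 and mixed 1:1 with serial dilutions in broth (compounds 10 to 1.25 μg/mL; penicillin G 2.5 to 0.00625 μg/mL). Plates were incubated 24 h at 37 °C anaerobically (N2–H2–CO2 75:10:15), then OD660 was read against no-compound control wells. Triplicates were given as mean ± SD; Student's t test was applied when inhibition was ≥20%.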

Streptococcus mutans [4] = test: Antibacterial activity against Streptococcus mutans ATCC 25175 assessed as growth inhibition at 10 ug/ml after 24 hrs by microplate dilution assay; format: functional, organism-based
Streptococcus sobrinus [5] = test: Antibacterial activity against Streptococcus sobrinus ATCC 33478 assessed as growth inhibition at 10 ug/ml after 24 hrs by microplate dilution assay; format: functional, organism-based
Fusobacterium nucleatum [6] = test: Antibacterial activity against Fusobacterium nucleatum ATCC 25586 assessed as growth inhibition at 1.25 to 10 ug/ml after 24 hrs by microplate dilution assay; format: functional, organism-based; in short: as §1
Porphyromonas gingivalis [7] = test: Antibacterial activity against Porphyromonas gingivalis ATCC 33277 assessed as growth inhibition at 1.25 to 10 ug/ml after 24 hrs by microplate dilution assay; format: functional; in short: as §1
Streptococcus mutans [8] = test: Antibacterial activity against Streptococcus mutans ATCC 25175 assessed as growth inhibition at 0.00625 to 2.5 ug/ml after 24 hrs by microplate dilution assay; format: functional, organism-based
Streptococcus sobrinus [9] = test: Antibacterial activity against Streptococcus sobrinus ATCC 33478 assessed as growth inhibition at 0.00625 to 2.5 ug/ml after 24 hrs by microplate dilution assay; format: functional, organism-based
Fusobacterium nucleatum [10] = test: Antibacterial activity against Fusobacterium nucleatum ATCC 25586 assessed as growth inhibition at 0.00625 to 2.5 ug/ml ug/ml after 24 hrs by microplate dilution assay; format: functional, organism-based; in short: as §1
Porphyromonas gingivalis [11] = test: Antibacterial activity against Porphyromonas gingivalis ATCC 33277 assessed as growth inhibition at 0.00625 to 2.5 ug/ml ug/ml after 24 hrs by microplate dilution assay; format: functional; in short: as §1
Prevotella intermedia [12] = test: Antibacterial activity against Prevotella intermedia ATCC 25611 assessed as growth inhibition at 0.00625 to 2.5 ug/ml ug/ml after 24 hrs by microplate dilution assay; format: functional, organism-based; in short: as §1

SMILES | growth inhibition (GI) (Streptococcus mutans [1]) | growth inhibition (GI) (Streptococcus sobrinus [2]) | growth inhibition (GI) (Prevotella intermedia [3]) | further results
COc1c(CC=C(C)C)c(O)cc2oc(=O)c(-c3ccc(O)cc3O)cc12 | inactive | inactive | Active | 
COc1cc2c(c(OC)c1CC=C(C)C)C[C@H](c1ccc(O)cc1O)CO2 | inactive | inactive | Active | 
COc1c(CC=C(C)C)c(O)cc2c1C[C@H](c1ccc(O)c(CC=C(C)C)c1O)CO2 |  |  | Active | growth inhibition (GI) (Streptococcus mutans [4]): Active; growth inhibition (GI) (Streptococcus sobrinus [5]): Active; growth inhibition (GI) (Fusobacterium nucleatum [6]): Active; growth inhibition (GI) (Porphyromonas gingivalis [7]): Active
COc1cc2oc(=O)c(-c3ccc(O)cc3O)cc2c(OC)c1CC=C(C)C | inactive | inactive | Active | 
COc1cc2c(c(OC)c1CC=C(C)C)C[C@H](C1=CC(=O)C(O)=C(CC=C(C)C)C1=O)CO2 | inactive | inactive | Active | 
CC1(C)S[C@@H]2[C@H](NC(=O)Cc3ccccc3)C(=O)N2[C@H]1C(=O)O |  |  |  | growth inhibition (GI) (Streptococcus mutans [8]): Active; growth inhibition (GI) (Streptococcus sobrinus [9]): Active; growth inhibition (GI) (Fusobacterium nucleatum [10]): Active; growth inhibition (GI) (Porphyromonas gingivalis [11]): Active; growth inhibition (GI) (Prevotella intermedia [12]): Active
CC(C)=CCc1cc(-c2coc3cc(O)cc(O)c3c2=O)c(O)cc1O | inactive | inactive | Active | 
